According to ChEMBL document CHEMBL3407380, “Structure-based design of phthalimide derivatives as potential cyclooxygenase-2 (COX-2) inhibitors: anti-inflammatory and analgesic activities” (Eur J Med Chem, 2015):

Legend:
[1] = molecular target: T1, Prostaglandin G/H synthase 1 (Ovis aries, UniProt P05979); assay: Inhibition of ovine COX1 assessed as inhibition of PGF2alpha production from PGH2 preincubated for 5 mins before arachidonic acid addition measured after 2 mins by enzyme immunoassay
T1 sequence (P05979 whole entry): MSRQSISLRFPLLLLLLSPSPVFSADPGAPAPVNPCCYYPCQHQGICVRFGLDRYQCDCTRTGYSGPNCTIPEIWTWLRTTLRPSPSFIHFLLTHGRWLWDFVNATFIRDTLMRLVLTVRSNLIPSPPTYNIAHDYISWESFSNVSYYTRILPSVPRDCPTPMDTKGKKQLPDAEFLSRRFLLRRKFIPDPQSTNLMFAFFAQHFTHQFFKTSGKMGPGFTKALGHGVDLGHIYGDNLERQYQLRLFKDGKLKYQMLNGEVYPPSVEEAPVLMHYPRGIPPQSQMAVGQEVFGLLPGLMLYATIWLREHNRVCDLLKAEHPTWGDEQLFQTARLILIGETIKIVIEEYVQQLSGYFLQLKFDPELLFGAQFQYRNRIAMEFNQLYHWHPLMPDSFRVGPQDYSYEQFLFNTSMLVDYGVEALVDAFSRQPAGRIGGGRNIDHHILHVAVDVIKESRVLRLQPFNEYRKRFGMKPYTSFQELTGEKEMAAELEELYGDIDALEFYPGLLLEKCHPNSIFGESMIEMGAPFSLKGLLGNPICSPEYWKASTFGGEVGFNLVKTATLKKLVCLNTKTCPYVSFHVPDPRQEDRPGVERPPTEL
Procedure, shortened: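 Ovine COX-1 from a COX-1/COX-2 inhibitor screening kit, in 0.1 M Tris-HCl pH 8.0. Enzyme was incubated with inhibitor for 5 min at 37 °C. Arachidonic acid (100 µM solution) was then added, and the reaction was stopped with 1 M HCl after 2 min. Prostaglandins were quantified by competitive acetylcholinesterase-tracer EIA read at 410 nm.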

[2] = test system: Rattus norvegicus; assay: Antiinflammatory activity in ip dosed Sprague-Dawley rat assessed as inhibition of carrageenan-induced paw edema measured 2 hrs post dose by displacement plethysmometer analysis; assay type: functional
[3] = test system: Mus musculus; assay: Analgesic activity in ip dosed albino Swiss mouse assessed as licking or blowing latency time measured 60 mins post dose by hot plate method; assay type: functional; settings: 1 h

Row | Compound | IC50 [1] [µM] | ED50 [2] [mg/kg] | ED50 [3] [mg/kg]
1 | COc1ccc(CN2C(=O)c3cc(Cl)c(Cl)cc3C2=O)cc1 | 131 | 75 | 51.2
2 | COc1cc(CN2C(=O)c3ccc(C)cc3C2=O)cc(OC)c1OC | > 100 | 130 | 
3 | COc1cc(CN2C(=O)c3cc(Cl)c(Cl)cc3C2=O)cc(OC)c1OC | 120 | 67 | 57.4
4 | COc1cc(CN2C(=O)c3ccc(C(C)(C)C)cc3C2=O)cc(OC)c1OC | > 100 | 147 | 79.3
5 | COc1cc(CN2C(=O)c3ccccc3C2=O)cc(OC)c1OC | > 100 | 149 | 110
6 | O=C1c2nccnc2C(=O)N1Cc1ccc(F)cc1 | > 100 |  | 
7 | COc1ccc(CN2C(=O)c3c(Cl)c(Cl)c(Cl)c(Cl)c3C2=O)cc1 | > 100 | 103 | 52.9
8 | O=C1c2ccc([N+](=O)[O-])cc2C(=O)N1Cc1ccc(F)cc1 | > 100 | 127 | 35
9 | COc1cc(CN2C(=O)C3CC=CCC3C2=O)cc(OC)c1OC (configuration not stated) | > 100 | 171 | 125
10 | COc1ccc(CN2C(=O)c3ccc([N+](=O)[O-])cc3C2=O)cc1 | 119 | 68 | 17
11 | O=C1c2cccc3cccc(c23)C(=O)N1Cc1ccc(F)cc1 | > 100 |  | 
12 | COc1ccc(CN2C(=O)c3nccnc3C2=O)cc1 | 117 | 159 | 106
13 | COc1ccc(CN2C(=O)CCC2=O)cc1 | > 100 |  | 
14 | COc1cc(CN2C(=O)c3c(Cl)c(Cl)c(Cl)c(Cl)c3C2=O)cc(OC)c1OC | > 100 | 144 | 54.7
15 | COc1cc(CN2C(=O)c3cccc4cccc(c34)C2=O)cc(OC)c1OC | > 100 | 115 | 88
16 | COc1ccc(CN2C(=O)c3ccc(C(C)(C)C)cc3C2=O)cc1 | > 100 | 137 | 96.1

Row | Compound | IC50 [1] [µM] | ED50 [2] [mg/kg] | ED50 [3] [mg/kg]
17 | COc1ccc(CN2C(=O)c3ccccc3C2=O)cc1 | 110 | 162 | 107
18 | O=C1c2cc(Cl)c(Cl)cc2C(=O)N1Cc1ccc(F)cc1 | > 100 |  | 
19 | COc1ccc(CN2C(=O)c3ccc(C)cc3C2=O)cc1 | > 100 | 153 | 80.5
20 | O=C1CCC(=O)N1Cc1ccc(F)cc1 | > 100 |  | 
21 | COc1ccc(CN2C(=O)c3cccc4cccc(c34)C2=O)cc1 | > 100 | 129 | 119
22 | O=C1C2CC=CCC2C(=O)N1Cc1ccc(F)cc1 (configuration not stated) | > 100 |  | 
23 | COc1cc(CN2C(=O)c3ccc([N+](=O)[O-])cc3C2=O)cc(OC)c1OC | 120 | 54 | 27.6
24 | Cc1ccc2c(c1)C(=O)N(Cc1ccc(F)cc1)C2=O | > 100 | 172 | 97
25 | CC(C)(C)c1ccc2c(c1)C(=O)N(Cc1ccc(F)cc1)C2=O | > 100 |  | 
26 | COc1ccc(CN2C(=O)C3CC=CCC3C2=O)cc1 (configuration not stated) | > 100 |  | 
27 | Cc1ccc(-c2cc(C(F)(F)F)nn2-c2ccc(S(N)(=O)=O)cc2)cc1 [CELECOXIB] |  |  | 71
28 | O=C1c2ccccc2C(=O)N1Cc1ccc(F)cc1 | 116 | 170 | 90
29 | O=C1c2c(Cl)c(Cl)c(Cl)c(Cl)c2C(=O)N1Cc1ccc(F)cc1 | > 100 |  | 
30 | COc1cc(CN2C(=O)CCC2=O)cc(OC)c1OC | > 100 | 180 | 95
31 | COc1cc(CN2C(=O)c3nccnc3C2=O)cc(OC)c1OC | > 100 | 119 | 40.5
